Results: PubChem BioAssay AID651846 (The Scripps Research Institute Molecular Screening Center, 2012)
Activity calls are given as the source filed them.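 Rule for the calls: active = IC50 at or below 10 µM; inactive = IC50 above 10 µM.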

System: CHO-S GAL4-VP16 UAS luciferase reporter, luminescence
Assay: repression of VP16-driven reporter luminescence – CHO-S cells, counter-screen for NR2E3 agonist project, late-stage follow-up (AID 651846)
In short: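 Test system: CHO-S cells transiently co-transfected with GAL4 DBD–VP16 fusion plus UAS pGL4.31 luciferase | Timing: 24 h compound treatment, 37 °C | Technique: Luciferase luminescence with One-Glo reagent, 10 min at room temperature | Read-out: % inhibition of luciferase signal | Replicates: Triplicates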

Row | SMILES | IC50
1 | COc1cccc(NC(=O)CSc2nc3ncc(Br)cc3[nH]2)c1 | > 39.8 µM (inactive)
2 | NC(=O)c1nn(-c2ccccc2)nc1NC(=O)CSc1nnnn1-c1ccc(Cl)cc1 | > 39.8 µM (inactive)
3 | O=c1cc(N2CCN(c3cccc(Cl)c3)CC2)[nH]c(=O)n1C1CCCCC1 | > 39.8 µM (inactive)
4 | COc1ccc(OC)c(NC(=O)CSc2nnnn2-c2ccc3c(c2)OCO3)c1 | > 39.8 µM (inactive)
5 | O=C(O)CC1(CC(=O)Nc2cc(C(F)(F)F)cc(C(F)(F)F)c2)CCCCC1 | 7.72 µM
6 | Cc1cccc(OCCCC(=O)Nc2nc3ccccc3[nH]2)c1 | > 39.8 µM (inactive)
7 | O=C(CSc1nnnn1-c1ccc(O)cc1)Nc1ccc(N2CCOCC2)c(Cl)c1 | > 39.8 µM (inactive)
8 | COc1ccc(NC2c3ccccc3C(=O)N2Cc2ccccc2Cl)cc1OC (stereo unspecified) | > 39.8 µM (inactive)
9 | Cc1cc(C)cc(NC(=O)CCc2nc3sc4c(c3c(=O)[nH]2)CCCC4)c1 | > 39.8 µM (inactive)
10 | Cc1cnc(NC(=O)CCCc2nc3ccccc3s2)s1 | > 39.8 µM (inactive)
11 | Cc1onc(-c2ccccc2Cl)c1C(=O)Nc1nc2c(s1)CCCC2 | > 39.8 µM (inactive)
12 | COc1cc2nc(CN3CC=C(c4ccccc4)CC3)[nH]c(=O)c2cc1OC | > 39.8 µM (inactive)
13 | O=C(CSc1nnnn1-c1ccc2c(c1)OCCO2)Nc1nc2c(s1)CCCC2 | > 39.8 µM (inactive)
14 | O=C(Nc1cccc(NC(=O)c2c(F)cccc2F)n1)c1c(F)cccc1F | > 39.8 µM (inactive)
15 | Cc1cnc(NC(=O)C2CC(=O)N(c3ccc4c(c3)OCCO4)C2)s1 (stereo unspecified) | > 39.8 µM (inactive)
16 | Cc1cnc(NC(=O)Cc2ccc(Br)cc2)s1 | > 39.8 µM (inactive)
17 | COc1ccc(S(=O)(=O)N2CCCCC2)cc1NC(=S)Nc1cccc(Cl)c1C | > 39.8 µM (inactive)
18 | COc1ccc2c(CC(=O)Nc3ncc(C)s3)coc2c1 | > 39.8 µM (inactive)
19 | Cc1cccc(C(=O)N[C@H](C(=O)Nc2ncc(C)s2)C(C)C)c1 | > 39.8 µM (inactive)
20 | Cc1ccc(NC(=O)CSc2nnnn2-c2ccc3c(c2)OCO3)cc1C | > 39.8 µM (inactive)
21 | Cc1ccc(-c2nc(NC(=O)CSc3nnnn3-c3ccccc3)ns2)cc1 | > 39.8 µM (inactive)
22 | COc1ccc(S(=O)(=O)N2CCCCC2)cc1NC(=S)Nc1ccccc1 | > 39.8 µM (inactive)
23 | COc1cccc(N2CCN(c3nc(-c4ccccc4C)cc(=O)[nH]3)CC2)c1 | > 39.8 µM (inactive)
24 | Cc1ccc(CN2CC(C(=O)Nc3ncc(C)s3)CC2=O)cc1 (stereo unspecified) | > 39.8 µM (inactive)
25 | O=c1c(Cl)c(N2CCN(c3ccc(F)cc3)CC2)cnn1C12CC3CC(CC(C3)C1)C2 | > 39.8 µM (inactive)
26 | Cc1ccnc(NC(=O)CSc2cc(=O)n(C)c3ccccc23)c1 | > 39.8 µM (inactive)
